Consider five molecules from ChEMBL document CHEMBL4364335, “Highly hydrophilic 1,3-oxazol-5-yl benzenesulfonamide inhibitors of carbonic anhydrase II for reduction of glaucoma-related intraocular pressure” (Bioorg Med Chem, 2019).

The source made the active and inactive calls. The rule behind the calls is not given here.

In general, Ki refers to a dissociation constant, usually derived from enzyme kinetics or from competition with a known ligand. One may read the Emax as the greatest response seen or fitted, relative to the assay's reference.

A short description of series [1]: Toxicity in New Zealand White rabbit assessed as induction of eye lid closure at 0.5% administered topically to the eye. On the set-up: species or system Oryctolagus cuniculus. The note with it: in vivo, topical_or_ocular. In short, it runs like this:
(§1)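 Single 25 µl drop given to the left eye of albino rabbits, which were held immobile for one minute afterwards. Irritation was followed by eye throughout the experiment and scored as blinking, head shaking or eyelid closure, with the duration of closure noted in seconds.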

In the next series the target is Carbonic anhydrase 12 (Homo sapiens, UniProt O43570). Nature of the series: Inhibition of human carbonic anhydrase 12 incubated for 15 mins by phenol red staining-based stopped flow CO2 hydrase assay.
In series [2] the test system is Oryctolagus cuniculus. As to the kind of experiment: Reduction of intraocular pressure in ocular normotensive New Zealand White rabbit at 0.5 % administered topically to the eye measured for 0.5 to 8 hrs by tonometry. It counts as functional, organism-based.
The next series has as its target Carbonic anhydrase 1 (Homo sapiens, UniProt P00915). Nature of the series: Inhibition of human carbonic anhydrase 1 incubated for 15 mins by phenol red staining-based stopped flow CO2 hydrase assay.
A further series deals with Carbonic anhydrase 4 (Homo sapiens, UniProt P22748). Nature of the series: Inhibition of human carbonic anhydrase 4 incubated for 15 mins by phenol red staining-based stopped flow CO2 hydrase assay.
The test system of series [3] is Oryctolagus cuniculus. Nature of the series: Reduction of intraocular pressure in ocular normotensive New Zealand White rabbit administered topically to the eye measured for 0.5 to 8 hrs by tonometry (reference value: 12.00 +/- 6.81%). It counts as functional. The note with it: topical.
A further series has as its target Carbonic anhydrase 2 (Homo sapiens, UniProt P00918). As to the kind of experiment: Inhibition of human carbonic anhydrase 2 incubated for 15 mins by phenol red staining-based stopped flow CO2 hydrase assay.
Series [4] can be described thus: Toxicity in New Zealand White rabbit assessed as head shaking at 1% administered topically to the eye. On the set-up: species or system Oryctolagus cuniculus. To be noted: in vivo, topical_or_ocular. In short, it runs like this:
as §1

Series [5] is described as follows: Toxicity in New Zealand White rabbit assessed as induction of eye lid closure at 1% administered topically to the eye. Further details: species or system Oryctolagus cuniculus. To be noted: in vivo, topical_or_ocular. An outline of the steps:
as §1

For series [6], the system named is Oryctolagus cuniculus. As to the kind of experiment: Reduction of intraocular pressure in ocular normotensive New Zealand White rabbit at 1% administered topically to the eye measured for 0.5 to 8 hrs by tonometry. The series is classed as functional, organism-based.
The nature of series [7]: Toxicity in New Zealand White rabbit assessed as head shaking at 0.5% administered topically to the eye. To be noted: in vivo, topical_or_ocular. On the set-up: species or system Oryctolagus cuniculus. In short, it runs like this:
as §1

In series [8] the test system is Oryctolagus cuniculus. As to the kind of experiment: Reduction of intraocular pressure in ocular normotensive New Zealand White rabbit at 2% administered topically to the eye measured for 0.5 to 8 hrs by tonometry. The series is classed as functional, organism-based.
Series [9] can be described thus: Toxicity in New Zealand White rabbit assessed as head shaking at 2% administered topically to the eye. Further details: species or system Oryctolagus cuniculus. The note with it: in vivo, topical_or_ocular. In short, it runs like this:
as §1

A short description of series [10]: Toxicity in New Zealand White rabbit assessed as induction of eye lid closure at 2% administered topically to the eye. Further details: species or system Oryctolagus cuniculus. To be noted: in vivo, topical_or_ocular. An outline of the steps: as §1

Carbonic anhydrase 12, sequence (O43570 whole entry): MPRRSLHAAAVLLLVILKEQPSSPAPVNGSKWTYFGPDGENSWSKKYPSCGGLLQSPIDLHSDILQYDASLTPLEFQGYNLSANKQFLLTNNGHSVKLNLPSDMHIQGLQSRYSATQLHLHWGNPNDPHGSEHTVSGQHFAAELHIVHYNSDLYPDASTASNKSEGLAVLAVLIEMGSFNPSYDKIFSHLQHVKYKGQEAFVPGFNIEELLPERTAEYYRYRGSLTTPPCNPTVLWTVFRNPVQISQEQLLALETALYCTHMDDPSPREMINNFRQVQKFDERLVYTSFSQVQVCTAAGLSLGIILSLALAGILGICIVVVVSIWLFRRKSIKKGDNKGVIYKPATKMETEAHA
Carbonic anhydrase 1, sequence (P00915 whole entry): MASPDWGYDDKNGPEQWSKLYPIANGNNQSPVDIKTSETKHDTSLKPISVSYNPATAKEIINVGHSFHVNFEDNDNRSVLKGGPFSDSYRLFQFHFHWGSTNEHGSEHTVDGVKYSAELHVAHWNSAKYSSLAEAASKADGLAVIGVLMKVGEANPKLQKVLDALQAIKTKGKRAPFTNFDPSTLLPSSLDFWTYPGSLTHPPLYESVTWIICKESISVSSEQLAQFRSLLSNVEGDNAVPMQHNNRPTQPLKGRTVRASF
Carbonic anhydrase 4, sequence (P22748 whole entry): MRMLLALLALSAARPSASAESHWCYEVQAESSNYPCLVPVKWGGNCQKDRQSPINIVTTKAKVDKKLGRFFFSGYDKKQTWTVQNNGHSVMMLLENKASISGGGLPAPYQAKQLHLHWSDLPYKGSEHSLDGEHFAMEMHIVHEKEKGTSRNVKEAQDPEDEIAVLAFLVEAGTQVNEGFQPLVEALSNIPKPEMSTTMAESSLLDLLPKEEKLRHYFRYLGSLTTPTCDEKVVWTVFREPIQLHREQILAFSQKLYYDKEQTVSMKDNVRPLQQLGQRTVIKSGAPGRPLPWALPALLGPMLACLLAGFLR

Regarding `NC1CCN(C(=O)c2ncc(-c3ccc(S(N)(=O)=O)cc3)o2)CC1`, the Activity result in series [1] is “Toxic”. Moreover, the inhibition constant (Ki) at Carbonic anhydrase 12 came out at 91.5 nM; on Carbonic anhydrase 1, 61.9 nM; on Carbonic anhydrase 4 it was 257 nM; on Carbonic anhydrase 2 it was 0.54 nM. Also, the outcome in the series with Oryctolagus cuniculus [2] was inactive. This molecule also yielded a maximum response (Emax) with Oryctolagus cuniculus [3] of 22%.

`NCCNC(=O)c1ncc(-c2ccc(S(N)(=O)=O)cc2)o1`: the results for the Ki at Carbonic anhydrase 12 and on Carbonic anhydrase 1 were 90.1 nM and 101 nM, respectively. For the same molecule, the Activity result in series [4] and in series [5] was “Non-Toxic” in each case. Moreover, in the series on Oryctolagus cuniculus [6], the result was Active. Further, the Emax with Oryctolagus cuniculus [3] came out at 29.6%.

With `NS(=O)(=O)c1ccc(-c2cnc(C(=O)NC3CCNCC3)o2)cc1`, the Activity result in series [1] and in series [7] was “Non-Toxic” each time. The inhibition constant (Ki) at Carbonic anhydrase 12 turned out to be 87.3 nM; at Carbonic anhydrase 1 it was 50.8 nM. Moreover, the Emax with Oryctolagus cuniculus [3] turned out to be 19.4%.

`NS(=O)(=O)c1ccc(-c2cnc(C(=O)N3CCNCC3)o2)cc1`: the Ki at Carbonic anhydrase 12 is 68.5 nM; at Carbonic anhydrase 1 it was 109 nM; at Carbonic anhydrase 4 it was 420 nM; at Carbonic anhydrase 2 it was 5 nM. Further, the Activity result in series [4] and in series [5] was “Non-Toxic” each time. Besides, in the series on Oryctolagus cuniculus [6], the result was Active. In the series on Oryctolagus cuniculus [3], this molecule yielded an Emax of 35.6%.

Turning to `CCN[C@H]1C[C@H](C)S(=O)(=O)c2sc(S(N)(=O)=O)cc21` [DORZOLAMIDE], in the series on Oryctolagus cuniculus [8], the result was Active. In addition, the Activity entry in series [9] and in [10] was “Non-Toxic” in each case. Also, the Emax with Oryctolagus cuniculus [3] was found to be 27.8%.
